According to ChEMBL document CHEMBL4024792, “(N-Hydroxycarbonylbenylamino)quinolines as Selective Histone Deacetylase 6 Inhibitors Suppress Growth of Multiple Myeloma in Vitro and in Vivo” (J Med Chem, 2018):

Columns and labels:
[1] = tested on: U-266; experiment: Cell cycle arrest in human U266 cells assessed as accumulation at sub-G1 phase at 5 uM after 24 hrs by propidium iodide staining based flow cytometry (reference value: 10.76%); type: functional
[2] = tested on: U-266; experiment: Cell cycle arrest in human U266 cells assessed as accumulation at S phase at 5 uM after 24 hrs by propidium iodide staining based flow cytometry (reference value: 14.05%); type: functional
[3] = tested on: NCI-H929; experiment: Cell cycle arrest in human NCI-H929 cells assessed as accumulation at G2/M phase at 5 uM after 24 hrs in presence of bortezomib by propidium iodide staining based flow cytometry (reference value: 31.63%); type: functional
[4] = tested on: RPMI-8226; experiment: Antitumor activity against human RPMI8226 cells xenografted in nude mouse assessed as tumor growth inhibition at 30 mg/kg, iv or ip administered for 5 days followed by 2 days off for 35 days relative to control; type: functional; details: read-out: TGI
Summary of the method: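 RPMI 8226 cells (1 × 10^7) implanted s.c. in eight-week-old male nude mice. At mean tumor volume 200 mm3, mice randomized into four groups (n = 8). Caliper measurement every 3–4 days, volume L×W²/2. %TGI computed from treated versus control volume changes relative to time 0.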

[5] = Stability in human hepatocytes assessed as parent compound remaining at 10 uM after 60 mins by LC-MS/MS analysis; type: ADME, cell-based, Hepatocyte; details: read-out: Stability
Summary of the method: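 Cryopreserved hepatocytes (Sprague-Dawley rat, beagle dog, human) incubated with compound at 10 µM, 37 °C, for up to 4 h. About 0.5×10^6 cells/well for rat and dog, 0.24×10^6 for human.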

[6] = Half life in human hepatocytes at 10 uM by LC-MS/MS analysis; type: ADME, cell-based, Hepatocyte
Summary of the method: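 Substrate depletion in cryopreserved hepatocytes (male SD rat, male beagle dog, human). Compound at 10 µM incubated at 37 °C for up to 4 h. Cell density approximately 0.5 × 10^6 hepatocytes/well for rat and dog, 0.24 × 10^6/well for human. Half-life and CLint derived from depletion; % remaining at 60 min also reported.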

[7] = Apparent permeability from basolateral to apical side in human Caco2 cells at 10 uM after 2 hrs by LC-MS/MS analysis; type: ADME, cell-based; details: Caco-2
Summary of the method: (§1)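 Caco-2 cells seeded at 8.4 × 10^4 cells/cm2 on polycarbonate inserts for 21 days. For A→B, donor was apical (HBSS/MES pH 6.5, 10 µM compound) and receiver basolateral (HBSS/HEPES pH 7.4). For B→A, donor was basolateral (HBSS/HEPES pH 7.4, 10 µM) and receiver apical (HBSS/MES pH 6.5). Incubated at 37 °C for 2 h. Receiver sampled at 30, 60, 90 and 120 min, donor at 0 and 120 min.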

[8] = Apparent permeability from basolateral to apical side in human Caco2 cells assessed as drug recovery at 10 uM after 2 hrs by LC-MS/MS analysis; type: ADME, cell-based; details: Caco-2, read-out: Drug recovery; summary of the method: as §1
[9] = tested on: Salmonella typhimurium; experiment: Mutagenicity in Salmonella typhimurium TA98 assessed as increase in number of revertant colonies at 3 to 3000 ug/plate in presence of S9 fraction by Ames test; type: toxicity; details: salmonella enterica subsp. enterica serovar typhimurium
Summary of the method: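 Ames test, TA98 and TA100. Overnight broth cultures preincubated 20 min at 35-37 °C with compound (DMSO stock) plus Aroclor 1254-induced rat liver S9 mix or PBS, then plated in top agar with 0.05 mM histidine/biotin. Final 3-3000 µg/plate; revertants counted after 72 h at 37 °C. ≥3-fold over vehicle = mutagenic; ≤50% = cytotoxic.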

O=C(NO)c1ccc(CNc2cccc3cccnc23)cc1
Activity [1]: 17.82%
Activity [2]: 6.12%
Activity [3]: 1.73%
inhibition in vivo at 30 mg/kg [4]: 60.4%
remaining at 1 h, 10 µM [5]: 86.4%
half-life at 10 µM [6]: 4 h
Papp B→A at 2 h, 10 µM [7]: 20.1 ×10⁻⁶ cm/s
recovery at 2 h, 10 µM [8]: 69%
Activity [9]: Non-Toxic
